Data published in ChEMBL document CHEMBL1147233, “Chemistry and structure-activity relationship of HIV-1 integrase inhibitor integracide B and related natural products” (J Nat Prod, 2003).

Legend:
[1] = Inhibition of DNAse
[2] = target: T1, Human immunodeficiency virus type 1 integrase (Human immunodeficiency virus 1, UniProt Q7ZJM1); assay: Inhibition of recombinant HIV1 integrase using preprocessed donor DNA treated after washing excess enzyme by strand transfer assay
In short: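 Integrase preincubated with preprocessed donor DNA, unbound enzyme washed off, then target DNA and inhibitor added together. Strand transfer product measured. Final DMSO 10%. IC50 from serial 2-fold dilutions run in duplicate or triplicate; values without error limits are the average of these.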

[3] = target: Type II restriction enzyme EcoRI (Escherichia coli, UniProt P00642); assay: Inhibition of Escherichia coli ECOR1
[4] = target: T1, Human immunodeficiency virus type 1 integrase; assay: Inhibition of recombinant HIV1 integrase using unprocessed donor DNA by coupled assay
In short: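 Unprocessed donor DNA and inhibitor incubated with recombinant integrase together for 30 min, then target DNA added; strand-transfer product measured. Final DMSO 10%. IC50 from serial 2-fold dilutions in duplicate or triplicate; values without error limits are the average of these.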

[5] = tested on: Human immunodeficiency virus 1; assay: Antiviral activity against HIV1 infected in human H9 cells; type: functional; details: Human immunodeficiency virus 1, H9; read-out: CIC95
In short: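 Multiple-cycle viral spread assay in HIV-1-infected H9 T-lymphoid cells; value is CIC95, the concentration giving >95% protection from viral infection.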

[6] = target: T1, Human immunodeficiency virus type 1 integrase; assay: Inhibition of HIV1 integrase assessed as inhibition of 3'-end processing reaction
In short: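 Specific 3′-end processing of LTR donor-sequence oligonucleotide substrates, run with […]. IC₅₀ values without error limits are the average of duplicate or triplicate data sets.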

[7] = target: T1, Human immunodeficiency virus type 1 integrase; assay: Inhibition of HIV1 integrase-mediated preintegration complex formation by Southern blotting
In short: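 Preintegration complexes were isolated from HIV-1-infected cells, partially purified and used in an integration reaction. Products were analysed by Southern blotting and quantified by phosphorimaging. IC₅₀ values without error limits are the average of duplicate or triplicate data sets.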

[8] = target: T1, Human immunodeficiency virus type 1 integrase; assay: Inhibition of recombinant HIV1 integrase using preprocessed donor DNA by assembly assay
In short: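 Recombinant integrase and inhibitor were incubated with preprocessed donor DNA, unbound integrase was washed off, then target DNA was added. The read-out is the strand-transfer product. Final DMSO was 10%. IC₅₀ came from 2-fold dilution series run in duplicate or triplicate.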

T1 sequence (Q7ZJM1 whole entry): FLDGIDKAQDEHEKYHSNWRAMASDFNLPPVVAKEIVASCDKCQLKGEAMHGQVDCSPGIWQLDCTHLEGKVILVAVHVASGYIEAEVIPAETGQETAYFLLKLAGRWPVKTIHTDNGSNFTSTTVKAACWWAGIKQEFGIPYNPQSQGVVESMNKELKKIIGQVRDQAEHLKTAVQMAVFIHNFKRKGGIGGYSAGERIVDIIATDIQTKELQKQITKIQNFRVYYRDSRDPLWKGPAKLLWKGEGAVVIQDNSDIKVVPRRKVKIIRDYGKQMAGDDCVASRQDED
Sequence of Type II restriction enzyme EcoRI (P00642 whole entry): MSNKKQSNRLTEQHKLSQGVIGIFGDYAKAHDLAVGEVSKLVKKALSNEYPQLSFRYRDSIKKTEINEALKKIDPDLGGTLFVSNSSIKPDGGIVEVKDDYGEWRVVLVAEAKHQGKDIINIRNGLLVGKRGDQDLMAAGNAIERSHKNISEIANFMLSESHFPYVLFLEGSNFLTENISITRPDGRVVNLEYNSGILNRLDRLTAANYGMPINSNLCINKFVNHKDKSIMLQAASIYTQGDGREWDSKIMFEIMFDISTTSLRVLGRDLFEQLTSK

SMILES | IC50 [1] [µM] | IC50 [2] [µM] | IC50 [3] [µM] | IC50 [4] [µM] | IC95 [5] [µM] | IC50 [6] [µM] | IC50 [7] [µM] | IC50 [8] [µM]
C=C(CC[C@@H](C)[C@H]1CC=C2C3=C([C@@H](O)[C@H](OC(C)=O)[C@@]21C)[C@@]1(C)C[C@@H](O)[C@H](OS(=O)(=O)O)C(C)(C)[C@@H]1CC3)C(C)C [INTEGRACIDE A] | > 50 | 9 | > 50 | 4 | 25 | 5 | 50 | 
C=C(CC[C@@H](C)[C@H]1CC[C@H]2C3=C([C@@H](O)[C@H](OC(C)=O)[C@]12C)[C@@]1(C)C[C@@H](O)[C@H](OS(=O)(=O)O)C(C)(C)[C@@H]1CC3)C(C)C | > 50 | 15 | > 50 | 5 | 50 | 5 | 30 | 10
CC(=O)O[C@H]1[C@H](O)C2=C(CC[C@H]3C(C)(C)[C@@H](OS(=O)(=O)O)[C@H](OC(=O)CCCCCCCCCCCCCCCO)C[C@]23C)[C@@H]2CC[C@H]([C@H](C)CCC3(C(C)(C)O)CO3)[C@]21C (some centres undefined) | > 50 | 5.6 | > 50 | 5.6 | > 50 | 2 | 50 | 12
CC(=O)O[C@H]1[C@H](O)C2=C(CC[C@H]3C(C)(C)[C@@H](OS(=O)(=O)O)[C@H](OC(=O)CCCCCCCCCCCCCCCO)C[C@]23C)C2=CC[C@H]([C@H](C)CCC3(C(C)(C)O)CO3)[C@]21C (some centres undefined) | > 50 | 14 | > 50 | 5 | 6 | 10 |  | 
